ChEMBL document CHEMBL1125281, “Identification and synthesis of a receptor binding site of human anaphylatoxin C5a” (J Med Chem, 1991)
Where a SMILES comes first, the peptide text is derived from it. Bridges are numbered along the chain shown (N, C = ends). The star is where a group is joined. Acm = CC(=O)NC*

Key:
[1] = biological target: T1, C5a anaphylatoxin chemotactic receptor 1 (Homo sapiens, UniProt P21730); experiment: Inhibition of [125I]C5a binding to anaphylatoxin chemotactic receptor of PMNL membranes
T1 sequence (P21730 whole entry): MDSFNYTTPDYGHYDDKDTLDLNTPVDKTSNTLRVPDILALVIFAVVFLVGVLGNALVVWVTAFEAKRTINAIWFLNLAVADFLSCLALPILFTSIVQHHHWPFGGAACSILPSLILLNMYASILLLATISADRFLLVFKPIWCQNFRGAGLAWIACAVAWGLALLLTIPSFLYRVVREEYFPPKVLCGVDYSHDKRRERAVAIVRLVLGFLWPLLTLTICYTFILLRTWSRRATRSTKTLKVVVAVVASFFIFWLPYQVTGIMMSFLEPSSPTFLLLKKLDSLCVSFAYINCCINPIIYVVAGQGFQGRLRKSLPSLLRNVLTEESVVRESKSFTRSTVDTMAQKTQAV

[2] = biological target: T1, C5a anaphylatoxin chemotactic receptor 1; experiment: Inhibition of [125I]C5a binding to anaphylatoxin chemotactic receptor of PMNL cells; format: cell-based
Method in brief: (§1)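 Intact human PMNL isolated from peripheral blood by one-step density centrifugation. Cells incubated 20 min at 23 °C with [125I]C5a (1 × 10⁻⁹ M), test peptide and protease inhibitors. Cells separated from free ligand by centrifugation through silicone oil at 10000g; pellet γ counts read.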

[3] = biological target: T1, C5a anaphylatoxin chemotactic receptor 1; experiment: Inhibition of [125I]C5a binding to C5a anaphylatoxin chemotactic receptor in PMNL intact cells; inactive; format: cell-based; method in brief: as §1
[4] = biological target: T1, C5a anaphylatoxin chemotactic receptor 1; experiment: Inhibition of [125I]C5a binding to C5a anaphylatoxin chemotactic receptor in PMNL membranes; format: cell membranes
[5] = biological target: T1, C5a anaphylatoxin chemotactic receptor 1; experiment: Inhibition of [125I]-C5a anaphylatoxin chemotactic receptor binding to PMNL membranes.

CC(=O)N[C@@H](C)C(=O)N[C@@H](C)C(=O)N[C@@H](CCCCN)C(=O)N[C@@H](Cc1ccc(O)cc1)C(=O)N[C@@H](CCCCN)C(=O)N[C@@H](Cc1c[nH]cn1)C(=O)N[C@@H](CO)C(=O)N[C@H](C(=O)N[C@H](C(=O)N[C@@H](CCCCN)C(=O)N[C@@H](CCCCN)C(=O)O)C(C)C)C(C)C (Ac-AAKYKHSVVKK-OH)
Ki [1]: Not Active | Ki [2]: Not Active

CSCC[C@H](NC(=O)[C@H](CC(=O)O)NC(=O)[C@H](CCCCN)NC(=O)[C@H](Cc1c[nH]cn1)NC(C)=O)C(=O)N[C@@H](CCC(N)=O)C(=O)N[C@@H](CC(C)C)C(=O)NCC(=O)N[C@@H](CCCN=C(N)N)C(=O)O (Ac-HKDMQLGR-OH)
Ki [3]: Not Active

CSCC[C@H](NC(=O)[C@H](CC(=O)O)NC(=O)[C@H](CCCCN)NC(=O)[C@H](Cc1cnc[nH]1)NC(C)=O)C(=O)N[C@@H](CCC(N)=O)C(=O)N[C@@H](CC(C)C)C(=O)NCC(=O)N[C@@H](CCCNC(=N)N)C(=O)O (Ac-HKDMQLGR-OH)
Ki [4]: 150 µM

CC[C@H](C)[C@H](NC(=O)[C@H](CC(N)=O)NC(=O)[C@H](C)NC(=O)[C@H](CCCN=C(N)N)NC(=O)[C@H](CC(C)C)NC(=O)[C@H](CCC(N)=O)NC(=O)[C@H](CO)NC(=O)[C@H](C)NC(=O)[C@@H](NC(=O)[C@@H](NC(=O)[C@H](CCSC)NC(C)=O)C(C)C)C(C)C)C(=O)N[C@@H](CO)C(=O)N[C@@H](Cc1c[nH]cn1)C(=O)N[C@@H](CCCCN)C(=O)N[C@@H](CC(=O)O)C(=O)N[C@@H](CCSC)C(=O)N[C@@H](CCC(N)=O)C(=O)N[C@@H](CC(C)C)C(=O)NCC(=O)N[C@@H](CCCN=C(N)N)C(=O)O (Ac-MVVASQLRANISHKDMQLGR-OH)
Ki [2]: Not Active

CC[C@H](C)[C@H](NC(=O)[C@H](CC(N)=O)NC(=O)[C@H](C)NC(=O)[C@H](CCCNC(=N)N)NC(=O)[C@H](CC(C)C)NC(=O)[C@H](CCC(N)=O)NC(=O)[C@H](CO)NC(=O)[C@H](C)NC(=O)[C@@H](NC(=O)[C@@H](NC(=O)[C@H](CCSC)NC(C)=O)C(C)C)C(C)C)C(=O)N[C@@H](CO)C(=O)N[C@@H](Cc1cnc[nH]1)C(=O)N[C@@H](CCCCN)C(=O)N[C@@H](CC(=O)O)C(=O)N[C@@H](CCSC)C(=O)N[C@@H](CCC(N)=O)C(=O)N[C@@H](CC(C)C)C(=O)NCC(=O)N[C@@H](CCCNC(=N)N)C(=O)O (Ac-MVVASQLRANISHKDMQLGR-OH)
Ki [5]: 50 µM

CC[C@H](C)[C@H](NC(=O)[C@H](CCCNC(=N)N)NC(=O)[C@H](C)NC(=O)[C@H](C)NC(=O)[C@H](CCCNC(=N)N)NC(=O)[C@H](CCC(N)=O)NC(=O)[C@H](CCC(=O)O)NC(=O)[C@H](CSCNC(C)=O)NC(=O)[C@@H](NC(C)=O)[C@@H](C)O)C(=O)N[C@@H](CO)C(=O)N[C@@H](CC(C)C)C(=O)O (Ac-TC(Acm)EQRAARISL-OH)
Ki [1]: Not Active | Ki [2]: Not Active

CC(C)C[C@H](NC(=O)[C@H](CCC(N)=O)NC(=O)[C@H](CO)NC(=O)[C@H](C)NC(=O)[C@@H](NC(=O)[C@@H](NC(=O)[C@H](C)N)C(C)C)C(C)C)C(=O)N[C@@H](CCCN=C(N)N)C(=O)O (H-AVVASQLR-OH)
Ki [1]: Not Active | Ki [2]: Not Active

CC[C@H](C)[C@H](NC(=O)[C@H](CCCN=C(N)N)NC(=O)[C@H](C)NC(=O)[C@@H](N)CSCNC(C)=O)C(=O)N[C@@H](CO)C(=O)N[C@@H](CC(C)C)C(=O)NCC(=O)N1CCC[C@H]1C(=O)N[C@@H](CCCN=C(N)N)C(=O)N[C@@H](CCSC)C(=O)N[C@@H](CSCNC(C)=O)C(=O)N[C@@H](CCCCN)C(=O)O (H-C(Acm)ARISLGPRMC(Acm)K-OH)
Ki [1]: Not Active | Ki [2]: Not Active

CC(C)[C@@H]1NC(=O)[C@H](CO)NC(=O)[C@H](Cc2c[nH]cn2)NC(=O)[C@H](CCCCN)NC(=O)[C@H](Cc2ccc(O)cc2)NC(=O)[C@H](CCCCN)NC(=O)[C@H](C)NC(=O)[C@@H](N)CSSC[C@@H](C(=O)O)NC(=O)[C@H](C(C)C)NC1=O (H-CAKYKHSVVC-OH; disulfide 1-10)
Ki [1]: Not Active | Ki [2]: Not Active

CC[C@H](C)[C@H](NC(=O)[C@H](CC(N)=O)NC(=O)[C@H](C)NC(=O)[C@H](CCCNC(=N)N)NC(=O)[C@H](CC(C)C)NC(=O)[C@H](CCC(N)=O)NC(=O)[C@H](CO)NC(=O)[C@H](C)NC(=O)[C@@H](NC(=O)[C@@H](NC(=O)[C@H](CCSC)NC(=O)[C@H](CCSC)NC(=O)[C@H](CCC(=O)O)NC(=O)[C@@H](NC(=O)[C@@H](N)Cc1ccccc1)[C@@H](C)O)C(C)C)C(C)C)C(=O)N[C@@H](CO)C(=O)N[C@@H](Cc1cnc[nH]1)C(=O)N[C@@H](CCCCN)C(=O)N[C@@H](CC(=O)O)C(=O)N[C@@H](CCSC)C(=O)N[C@@H](CCC(N)=O)C(=O)N[C@@H](CC(C)C)C(=O)NCC(=O)N[C@@H](CCCNC(=N)N)C(=O)O (H-FTEMMVVASQLRANISHKDMQLGR-OH)
Ki [5]: 100 µM

CSCC[C@H](NC(=O)[C@H](CC(=O)O)NC(=O)[C@H](CCCCN)NC(=O)[C@@H](N)Cc1c[nH]cn1)C(=O)N[C@@H](CCC(N)=O)C(=O)N[C@@H](CC(C)C)C(=O)NCC(=O)N[C@@H](CCCN=C(N)N)C(=O)O (H-HKDMQLGR-OH)
Ki [3]: Not Active | Ki [4]: 300 µM

CC(C)[C@H](NC(=O)[C@H](C)NC(=O)[C@H](C)NC(=O)CNC(=O)[C@H](CC(=O)O)NC(=O)[C@H](Cc1ccc(O)cc1)NC(=O)[C@H](C)NC(=O)[C@H](C)NC(=O)[C@H](CCCCN)NC(=O)[C@H](CCCCN)NC(=O)[C@@H](NC(=O)[C@@H](NC(=O)[C@H](CO)NC(=O)[C@@H](N)Cc1c[nH]cn1)C(C)C)C(C)C)C(=O)N[C@@H](CC(N)=O)C(=O)N[C@@H](CC(N)=O)C(=O)N[C@@H](CC(=O)O)C(=O)N[C@@H](CCC(=O)O)C(=O)O (H-HSVVKKAAYDGAAVNNDE-OH)
Ki [1]: Not Active | Ki [2]: Not Active

CC(C)[C@H](NC(=O)[C@H](CO)NC(=O)[C@H](Cc1c[nH]cn1)NC(=O)[C@@H](N)CCCCN)C(=O)N[C@H](C(=O)N[C@@H](CCCCN)C(=O)N[C@@H](CCCCN)C(=O)O)C(C)C (H-KHSVVKK-OH)
Ki [1]: Not Active | Ki [2]: Not Active

CC[C@H](C)[C@H](NC(=O)[C@H](CC(N)=O)NC(=O)[C@H](C)NC(=O)[C@H](CCCN=C(N)N)NC(=O)[C@H](CC(C)C)NC(=O)[C@H](CCC(N)=O)NC(=O)[C@@H](N)CO)C(=O)N[C@@H](CO)C(=O)N[C@@H](Cc1c[nH]cn1)C(=O)N[C@@H](CCCCN)C(=O)N[C@@H](CC(=O)O)C(=O)N[C@@H](CCSC)C(=O)N[C@@H](CCC(N)=O)C(=O)N[C@@H](CC(C)C)C(=O)NCC(=O)N[C@@H](CCCN=C(N)N)C(=O)O (H-SQLRANISHKDMQLGR-OH)
Ki [2]: Not Active

CC(=O)NCSC[C@H](NC(=O)[C@H](C)NC(=O)[C@H](CCCCN)NC(=O)[C@H](CCCCN)NC(=O)[C@@H](NC(=O)[C@@H](NC(=O)[C@@H](N)CO)C(C)C)C(C)C)C(=O)N[C@@H](Cc1ccc(O)cc1)C(=O)N[C@@H](CC(=O)O)C(=O)NCC(=O)N[C@@H](C)C(=O)O (H-SVVKKAC(Acm)YDGA-OH)
Ki [1]: Not Active | Ki [2]: Not Active

CC[C@H](C)[C@@H]1NC(=O)[C@H](CCC(=O)O)NC(=O)[C@H](CCC(=O)O)NC(=O)[C@@H](NC(=O)[C@H](CCCCN)NC(=O)[C@H](CCCCN)NC(=O)[C@H](CCC(N)=O)NC(=O)[C@H](CC(C)C)NC(=O)[C@@H](N)[C@@H](C)O)CSSC[C@@H](C(=O)N[C@@H](Cc2ccc(O)cc2)C(=O)N[C@@H](CC(=O)O)C(=O)NCC(=O)N[C@@H](C)C(=O)O)NC(=O)[C@H](C)NC(=O)[C@H](CCCCN)NC(=O)[C@H](CCCCN)NC(=O)[C@H](C(C)C)NC(=O)[C@H](C(C)C)NC(=O)[C@H](CO)NC(=O)[C@H](Cc2c[nH]cn2)NC(=O)[C@H](CCCCN)NC(=O)[C@H](Cc2ccc(O)cc2)NC(=O)[C@H](CCCCN)NC(=O)[C@H](C)NC(=O)[C@H](C)NC1=O (H-TLQKKCEEIAAKYKHSVVKKACYDGA-OH; disulfide 6-22)
Ki [1]: Not Active | Ki [2]: Not Active

CC[C@H](C)[C@H](NC(=O)[C@H](CCC(=O)O)NC(=O)[C@H](CCC(=O)O)NC(=O)[C@@H](NC(=O)[C@H](CCCCN)NC(=O)[C@H](CCCCN)NC(=O)[C@H](CCC(N)=O)NC(=O)[C@H](CC(C)C)NC(=O)[C@@H](N)[C@@H](C)O)[C@@H](C)CC)C(=O)N[C@@H](C)C(=O)N[C@@H](C)C(=O)N[C@@H](CCCCN)C(=O)N[C@@H](Cc1ccc(O)cc1)C(=O)N[C@@H](CCCCN)C(=O)O (H-TLQKKIEEIAAKYK-OH)
Ki [1]: Not Active | Ki [2]: Not Active

CC[C@H](C)[C@H](N)C(=O)N[C@@H](CO)C(=O)N[C@@H](Cc1c[nH]cn1)C(=O)N[C@@H](CCCCN)C(=O)N[C@@H](CC(=O)O)C(=O)N[C@@H](CCSC)C(=O)N[C@@H](CCC(N)=O)C(=O)N[C@@H](CC(C)C)C(=O)NCC(=O)N[C@@H](CCCN=C(N)N)C(=O)O [ISHKDMQLGR] (H-ISHKDMQLGR-OH)
Ki [3]: Not Active

CC[C@H](C)[C@H](N)C(=O)N[C@@H](CO)C(=O)N[C@@H](Cc1cnc[nH]1)C(=O)N[C@@H](CCCCN)C(=O)N[C@@H](CC(=O)O)C(=O)N[C@@H](CCSC)C(=O)N[C@@H](CCC(N)=O)C(=O)N[C@@H](CC(C)C)C(=O)NCC(=O)N[C@@H](CCCNC(=N)N)C(=O)O [ISHKDMQLGR] (H-ISHKDMQLGR-OH)
Ki [4]: 300 µM
